DNMT1 inh: DNMT1 (human) enzyme inhibition; AID 588458; inhibition (reported as % activation of signal), % at 10 µM; actives 0.83% (n = 360,000); DNMT1 molecular beacon, Hinp1I cleavage, fluorescence; in the data active = inhibition above about 50%
SUMO1 PPI mod: alters human SUMO1 binding to SIM partners; SUMO1 binding to a labelled peptide, TR-FRET, 1 h; P63165; AID 602429; inhibition, % at 20 µM; actives 0.33% (n = 360,000); in the data active = inhibition above about 37%
CFTR F508del cor: correctors of CFTR F508del function in bronchial epithelial cells; CFBE cells, YFP halide quenching; stimulated with forskolin plus potentiator P3; % fluorescence drop versus neutral controls; activity (quench increase), % at 7.58 µM; actives 0.36% (n = 350,000); AID 720511;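 active = mean added fluorescence quench of at least 8% versus neutral control, with both replicates also reaching 8%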;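 note: cells transiently co-express mutant CFTR-F508del with the halide-sensitive YFP; corrector assay measuring rescue of mutant channel to the surface after 24 h compound exposure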
Scp-1 inhibitor: Scp-1 (human) phosphatase inhibition; actives 0.88% (n = 340,000); Q9GZU7; inhibition, % at 20 µM; Recombinant Scp1, phosphopeptide, malachite green phosphate absorbance;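 active = inhibition above about 50% at 20 µM, limit read from the data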;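 note: plate controls were DMSO wells with enzyme for no effect and wells lacking enzyme for full effect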
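Test system – truncated SCP-1 phosphatase (76-261aa) · Reagent – Phosphorylated 17-residue peptide substrate · Incubation – 45 min room-temperature reaction, 5 min colour, 30 min stabiliser · Detection – colorimetric phosphate reagent with accelerator and stabiliser, absorbance at 630 nm · Measure – % inhibition at 20 µM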
STEP inh: STEP (human) phosphatase inhibition | inhibition, % at 20 µM | actives 0.25% (n = 360,000) | recombinant STEP, OMFP fluorogenic substrate, fluorescence | AID 588621;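 active = inhibition at 20 µM, scaled per plate between control wells, above about 37%, limit read from the data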;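 note: 0% = DMSO with enzyme and substrate and 100% = substrate only without enzyme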
Target sequence (P54829 whole entry, looked up): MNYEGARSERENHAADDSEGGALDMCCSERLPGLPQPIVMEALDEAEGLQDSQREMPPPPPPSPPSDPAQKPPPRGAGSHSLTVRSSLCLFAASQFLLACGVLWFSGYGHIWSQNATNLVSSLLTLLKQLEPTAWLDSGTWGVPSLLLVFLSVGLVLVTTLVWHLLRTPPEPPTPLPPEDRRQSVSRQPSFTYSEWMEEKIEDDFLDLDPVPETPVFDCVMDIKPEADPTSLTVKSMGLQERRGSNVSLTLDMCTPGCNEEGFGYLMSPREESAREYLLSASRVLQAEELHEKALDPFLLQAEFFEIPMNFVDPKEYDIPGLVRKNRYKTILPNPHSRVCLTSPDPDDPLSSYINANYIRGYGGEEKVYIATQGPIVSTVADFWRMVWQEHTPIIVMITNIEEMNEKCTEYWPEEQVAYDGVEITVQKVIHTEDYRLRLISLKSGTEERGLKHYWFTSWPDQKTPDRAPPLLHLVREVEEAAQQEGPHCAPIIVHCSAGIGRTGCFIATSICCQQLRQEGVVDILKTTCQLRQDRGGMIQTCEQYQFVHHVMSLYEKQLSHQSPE
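System: STEP (striatal-enriched tyrosine phosphatase) enzyme, cell-free; medium: Bis-Tris pH 6.0 buffer with DTT, detergent; dosing: 20 µM, 1% DMSO; times: reaction 20 min, ambient temperature; detection: fluorescence, 480/540 nm; read-out basis: normalized % inhibition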
LMPTP block: blocks human LMPTP phosphatase. inhibition, % at 20 µM. recombinant LMPTP-A, OMFP fluorogenic substrate, fluorescence intensity. actives 0.22% (n = 360,000). P24666. AID 651560;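 active = compounds that cut the enzyme signal by at least half of the control window in the single-dose screen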;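 note: plate controls were DMSO wells with enzyme plus substrate for no effect and substrate without enzyme for full effect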
Target sequence (P24666 whole entry, looked up): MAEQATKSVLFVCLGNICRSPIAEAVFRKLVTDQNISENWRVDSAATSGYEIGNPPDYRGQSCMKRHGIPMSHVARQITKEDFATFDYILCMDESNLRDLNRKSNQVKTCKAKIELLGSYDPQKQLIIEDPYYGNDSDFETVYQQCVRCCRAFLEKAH
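test system = LMPTP-A | amount = 0.625 nM LMPTP-A final | reagent = fluorogenic phosphatase substrate OMFP at 400 µM final | incubation = 50 min at room temperature | benchmarks = no-enzyme low control, uninhibited high control | medium = Bis-Tris pH 6.0, DTT, detergent | signal = fluorescence intensity of OMFP turnover product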
DNMT1 interf DR: counter-screen for DNMT1 inhibitors: spectral interference, dose response | shares compounds with DNMT1 inh | molecular beacon fluorescence | IC50, µM | 200 tested, under 10 active | AID 602382; call rule not given here
DNMT1 confirm: DNMT1 inhibition confirmation, single concentration | actives 8% (n = 2,300) | inhibition, % at 10 µM | DNMT1 molecular beacon HinP1I cleavage, fluorescence | shares compounds with DNMT1 inh | AID 602385;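 active = average inhibition of at least 30% in the single-concentration confirmation test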
DNMT1 interf: counter-screen for DNMT1 inhibitors: spectral interference; actives 1% (n = 2,300); DNMT1 molecular beacon spectral interference counterscreen, fluorescence 485/520; activation (fluorescence interference), % at 10 µM; shares compounds with DNMT1 inh;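 active = activation of at least 30% at 10 µM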;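 note: DNMT1 catalytic domain with a HinP1I cleavage step and a FAM/dabcyl DNA beacon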
An asterisk follows results filed as active. The list is not random: actives were taken first. Their share in the collection is about 1.6%.

Results for COc1ccc(/C=N/Nc2ccc([N+](=O)[O-])cc2S(=O)(=O)N2CCN(C)CC2)cc1 ?
DNMT1 inh: 55.6*; SUMO1 PPI mod: 5.5; CFTR F508del cor: -3.6; Scp-1 inhibitor: 2.4; STEP inh: -15.0; LMPTP block: -1.1; DNMT1 confirm: 1.4; DNMT1 interf: 5.5

Results for CCCNC(=O)C[C@@H]1CC[C@@H]2[C@H](COC[C@@H](O)CN2C(=O)c2cc(Cl)cc(Cl)c2)O1 ?
CFTR F508del cor: 0.2

What do the screens show for `CO[C@H]1CN(C)C(=O)c2ccc(NC(=O)c3ccccc3F)cc2OC[C@H](C)N(C(=O)c2ccccc2F)C[C@@H]1C`?
CFTR F508del cor: -5.3

Results for Cc1ccc2c(c1)cc(C)c1nnc(SCC(=O)NCc3ccco3)n12 ?
DNMT1 inh: 6.6; SUMO1 PPI mod: 1.3; CFTR F508del cor: 1.6; Scp-1 inhibitor: 21.2; STEP inh: -2.9; LMPTP block: 0.9

How did CCc1c(O)cc(=O)n(-c2ccccc2)c1-c1ccccc1 do in these assays?
DNMT1 inh: 57.9*; SUMO1 PPI mod: 5.4; Scp-1 inhibitor: 6.5; STEP inh: 4.0; LMPTP block: -23.0; DNMT1 confirm: 7.0; DNMT1 interf: 4.0

Results for Cc1cc2nc3c(=O)n(C4CCCCC4)c(=O)[nH]c3nc2cc1N ?
DNMT1 inh: 57.9*; SUMO1 PPI mod: -10.6; Scp-1 inhibitor: -8.9; STEP inh: -106.4; LMPTP block: -5.4; DNMT1 confirm: 63.7*; DNMT1 interf: 34.3*

What do the screens show for `O=C(Nc1ccccc1F)N1CCCCN2[C@H](C1)[C@H](c1ccc(C3=CCCCC3)cc1)[C@@H]2CO`?
CFTR F508del cor: -1.7

What do the screens show for `CCNc1ccc(Br)cc(C(=O)/C=C/c2ccc(Cl)cc2Cl)c1=O`?
DNMT1 inh: 70.1*; SUMO1 PPI mod: 12.5; Scp-1 inhibitor: -2.2; STEP inh: 11.3; LMPTP block: 16.9; DNMT1 confirm: 2.5; DNMT1 interf: 5.3

What do the screens show for `CN(C)C(=O)c1cccc(-c2ccc3c(c2)[C@@H]2[C@@H](CCN2C(=O)c2ccncc2)[C@@H](CO)N3C)c1`?
CFTR F508del cor: -2.1

Results for CCCCCn1c(=NC(C)=O)c(C#N)cc2c(=O)n3ccccc3nc21 ?
DNMT1 inh: 78.3*; SUMO1 PPI mod: -12.3; Scp-1 inhibitor: 2.2; STEP inh: 0.2; LMPTP block: 17.6; DNMT1 confirm: 2.1; DNMT1 interf: 1.9

How did Cc1ccc(-c2ccc3c(c2)O[C@@H](CN(C)Cc2ccc(C(=O)O)cc2)[C@H](C)CN([C@@H](C)CO)S3(=O)=O)cc1 do in these assays?
CFTR F508del cor: 1.1

What do the screens show for `O=C1CC(c2ccco2)CC(O)=C1C=Nc1cc(Cl)ccc1O` (stereo not drawn)?
DNMT1 inh: 89.1*; SUMO1 PPI mod: 21.5; Scp-1 inhibitor: 72.5*; STEP inh: 3.6; LMPTP block: 9.0; DNMT1 confirm: 3.0; DNMT1 interf: -1.7

What do the screens show for `O=C(COC(=O)c1cc(Cl)nc(Cl)c1)Nc1ccc(Cl)c(S(=O)(=O)N2CCOCC2)c1`?
DNMT1 inh: -3.7; SUMO1 PPI mod: 22.2; CFTR F508del cor: 1.1; Scp-1 inhibitor: 0.5; STEP inh: -1.0; LMPTP block: 1.0

How did C[C@@H]1CN([C@@H](C)CO)C(=O)c2cc(C#Cc3ccc(F)cc3)cnc2O[C@@H]1CN(C)C do in these assays?
CFTR F508del cor: -1.5

Results for C[C@H]1CN([C@@H](C)CO)S(=O)(=O)c2ccc(-c3ccc(F)cc3)cc2O[C@@H]1CN(C)C(=O)C1CCCCC1 ?
CFTR F508del cor: 2.8

How did CO[C@H]1CN(C)C(=O)c2cc(NC(=O)C3CCCC3)ccc2OC[C@H](C)N(C)C[C@H]1C do in these assays?
CFTR F508del cor: 0.4

What do the screens show for `O=C(O)c1cccc(-n2cccc2/C=C\[N+](=O)[O-])c1`?
DNMT1 inh: 61.7*; SUMO1 PPI mod: 11.1; CFTR F508del cor: 2.7; Scp-1 inhibitor: 43.4; STEP inh: 7.6; LMPTP block: 0.6; DNMT1 confirm: 6.9; DNMT1 interf: 4.8

What do the screens show for `Cc1ccc(-c2nc(C(=O)NCCCN(C)C)cc3c2[nH]c2ccccc23)cc1`?
DNMT1 inh: 56.4*; SUMO1 PPI mod: 3.5; CFTR F508del cor: 7.9; Scp-1 inhibitor: -1.8; STEP inh: 0.3; LMPTP block: 2.7; DNMT1 confirm: 0.1; DNMT1 interf: -2.1

How did O=C(O)c1cc(N/N=C/c2cccc3ccccc23)ccc1Cl do in these assays?
DNMT1 inh: 2.1; SUMO1 PPI mod: 7.4; CFTR F508del cor: 2.8; Scp-1 inhibitor: -3.1; STEP inh: -0.4; LMPTP block: -1.3

How did Clc1ccc(CNc2ccc3nnc(-c4ccccc4)n3n2)cc1 do in these assays?
DNMT1 inh: 65.6*; SUMO1 PPI mod: 2.7; CFTR F508del cor: -3.2; Scp-1 inhibitor: 3.5; STEP inh: 0.5; LMPTP block: 8.1; DNMT1 confirm: 0.1; DNMT1 interf: -1.6

How did O=C(O)c1ccc(-n2cccc2/C=C2/NC(=O)N(c3cccc(Cl)c3)C2=O)cc1 do in these assays?
DNMT1 inh: 94.3*; SUMO1 PPI mod: -2.3; CFTR F508del cor: -2.8; Scp-1 inhibitor: 77.2*; STEP inh: 43.2*; LMPTP block: 47.2; DNMT1 interf DR: >99; DNMT1 confirm: 83.8*; DNMT1 interf: -3.6

How did COc1ccc(-c2cc(=O)oc3c(C)c(OC(=O)c4cccs4)ccc23)cc1 do in these assays?
DNMT1 inh: 59.6*; SUMO1 PPI mod: 1.2; CFTR F508del cor: 6.1; Scp-1 inhibitor: 1.2; STEP inh: 1.1; LMPTP block: 1.7; DNMT1 confirm: 3.0; DNMT1 interf: -8.6

What do the screens show for `C=CCc1cccc(C=Nc2c[nH]c(=O)[nH]c2=O)c1O`?
DNMT1 inh: 71.6*; SUMO1 PPI mod: -2.4; CFTR F508del cor: -2.2; Scp-1 inhibitor: -12.1; STEP inh: 2.0; LMPTP block: 0.3; DNMT1 confirm: 2.5; DNMT1 interf: 1.4

Compound activity (PubChem)
